Measurements: ChEMBL document CHEMBL3758106, “Antitumor Activity of Americanin A Isolated from the Seeds of Phytolacca americana by Regulating the ATM/ATR Signaling Pathway and the Skp2-p27 Axis in Human Colon Cancer Cells” (J Nat Prod, 2015)

Tests used:
[1] = Antiproliferative activity against human HCT116 cells after 24 to 72 hrs by SRB assay; format: functional, cell-based; details: HCT-116
Method in brief: (§1)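 Cells grown in 96-well plates (RPMI 1640; MRC-5 in MEM, 10% FBS, antibiotics) with compound […]; fixed in 10% TCA 30 min at 4 °C, stained 0.4% SRB in 1% acetic acid 1 h, dye dissolved in 10 mM Tris pH 10.0, A515 read; viability as % of solvent control, IC50 by nonlinear regression; mean of three independent experiments.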

HCT-116 [2] = experiment: Induction of reactive oxygen species in human HCT116 cells at 1 mM after 48 hrs by DCFH-DA staining-based flow cytometric analysis (reference value: 5.1%); format: functional
Method in brief: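 HCT116 cells seeded overnight, then exposed to test compounds, alone or with NAC, for 48 h in complete medium. Loaded with 20 μM DCFH-DA for 30 min; intracellular ROS in 20 000 cells per group read by flow cytometry as histograms.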

HCT-116 [3] = experiment: Induction of apoptosis in human HCT116 cells assessed as dead cells at 1 mM after 48 hrs by annexin V-FITC/propidium iodide staining-based flow cytometric analysis (reference value: 4.2%); format: functional
HCT-116 [4] = experiment: Induction of apoptosis in human HCT116 cells assessed as late apoptotic cells at 1 mM after 48 hrs by annexin V-FITC/propidium iodide staining-based flow cytometric analysis (reference value: 7.2%); format: functional
HCT-116 [5] = experiment: Induction of apoptosis in human HCT116 cells assessed as viable cells at 1 mM after 48 hrs by annexin V-FITC/propidium iodide staining-based flow cytometric analysis (reference value: 87.4%); format: functional; details: HCT-116, 48 h, read-out: Activity
HCT-116 [6] = experiment: Induction of apoptosis in human HCT116 cells assessed as early apoptotic cells at 1 mM after 48 hrs by annexin V-FITC/propidium iodide staining-based flow cytometric analysis (reference value: 1.1%); format: functional
[7] = Antiproliferative activity against human HCT116 cells assessed as cell viability after 24 hrs by SRB assay; format: functional, cell-based; details: HCT-116, 24 h
Method in brief: (§2)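 HCT116 cells in 96-well plates exposed 24, 48 or 72 h; TCA fixation, 0.4% SRB staining, dye solubilised in 10 mM Tris pH 10.0, absorbance at 515 nm; viability relative to solvent-treated control.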

[8] = Antiproliferative activity against human HCT116 cells assessed as cell viability after 48 hrs by SRB assay; format: functional, cell-based; details: HCT-116, 48 h; method in brief: as §2
[9] = Antiproliferative activity against human HCT116 cells assessed as cell viability after 72 hrs by SRB assay; format: functional, cell-based; details: HCT-116, 72 h; method in brief: as §2
[10] = Antiproliferative activity against p53-null human HCT116 cells assessed as cell viability after 72 hrs by SRB assay; format: functional, cell-based; details: HCT-116, 72 h
Method in brief: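 p53 wild-type and p53-null HCT116 cells in 96-well plates treated 72 h; SRB assay (TCA fix, SRB stain, Tris pH 10.0 solubilisation, A515); viability vs solvent control, IC50 by nonlinear regression.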

A549 = experiment: Antiproliferative activity against human A549 cells after 24 to 72 hrs by SRB assay; format: functional, cell-based; method in brief: as §1
CAKI-1 = experiment: Antiproliferative activity against human CAKI-1 cells after 24 to 72 hrs by SRB assay; format: functional, cell-based; method in brief: as §1
K562 = experiment: Antiproliferative activity against human K562 cells after 24 to 72 hrs by SRB assay; format: functional, cell-based; method in brief: as §1
MRC5 = experiment: Cytotoxicity against human MRC5 cells after 24 to 72 hrs by SRB assay; format: cell-based; method in brief: as §1
[11] = Antitumor activity against human HCT116 cells xenografted in nude mouse assessed as tumor growth inhibition at 10 mg/kg, ip administered once per week measured on day 41; format: functional; details: HCT-116, ip, 984 h, read-out: TGI
Method in brief: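 Nude mice given 2 × 10^6 HCT116 cells subcutaneously in flank; at ~120 mm3 randomised, six per group; ip dosing in 200 μL, test agent 5 or 10 mg/kg three times weekly, irinotecan 10 mg/kg once weekly; tumour volume measured twice weekly to day 41; body weight tracked for toxicity.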

SW480 = experiment: Antiproliferative activity against human SW480 cells after 24 to 72 hrs by SRB assay; format: functional, cell-based; method in brief: as §1
[12] = Antiproliferative activity against human HCT15 cells after 24 to 72 hrs by SRB assay; format: functional, cell-based; details: HCT-15; method in brief: as §1
RKO = experiment: Antiproliferative activity against human RKO cells after 24 to 72 hrs by SRB assay; format: functional, cell-based; method in brief: as §1

## CC(=O)/C=C/C=C/c1ccc2c(c1)O[C@@H](CO)[C@H](c1ccc(O)c(O)c1)O2
[1]
  IC50: > 100 µM

## O=C/C=C/c1ccc2c(c1)O[C@@H](CO)[C@H](c1ccc3c(c1)O[C@@H](CO)[C@H](c1ccc(O)c(O)c1)O3)O2
[1]
  IC50: 10.9 µM

## COc1ccc([C@@H]2Oc3ccc(C=O)cc3O[C@H]2CO)cc1OC
[1]
  IC50: > 100 µM

## COc1ccc([C@@H]2Oc3ccc(/C=C/C=O)cc3O[C@H]2COC(C)=O)cc1OC
[1]
  IC50: 5.6 µM

## O=C/C=C/c1ccc2c(c1)[C@@H](CO)[C@H](c1ccc(O)c(O)c1)O2
[1]
  IC50: 10.4 µM

## COc1ccc([C@@H]2Oc3ccc(/C=C/C=O)cc3O[C@H]2CO)cc1OC
[1]
  IC50: 4 µM

## CC(=O)N[C@@H](CS)C(=O)O [ACETYLCYSTEINE]
HCT-116 [2]
  Activity: 6%
HCT-116 [3]
  Activity: 4.9%
HCT-116 [4]
  Activity: 8.5%
HCT-116 [5]
  viability at 1000 µM: 85.6%
HCT-116 [6]
  Activity: 1.1%

## COc1cc([C@@H]2c3cc4c(cc3[C@@H](O[C@@H]3O[C@@H]5CO[C@@H](C)O[C@H]5[C@H](O)[C@H]3O)[C@H]3COC(=O)[C@H]23)OCO4)cc(OC)c1O [ETOPOSIDE]
[7]
  IC50: > 20 µM
[8]
  IC50: 2.3 µM
[9]
  IC50: 0.3 µM
[10]
  IC50: 3.1 µM
A549
  IC50: 0.8 µM
CAKI-1
  IC50: 1.1 µM
K562
  IC50: 6.7 µM
[1]
  IC50: 3.3 µM
MRC5
  IC50: > 20 µM

## CCc1c2c(nc3ccc(OC(=O)N4CCC(N5CCCCC5)CC4)cc13)-c1cc3c(c(=O)n1C2)COC(=O)[C@]3(O)CC [IRINOTECAN]
[11]
  inhibition in vivo at 10 mg/kg: 68.6%
[1]
  IC50: 2 µM
SW480
  IC50: 12.3 µM
[12]
  IC50: 8.5 µM
RKO
  IC50: 6.2 µM
